Measurements as given in ChEMBL document CHEMBL4825702, “5-Aminonaphthalene derivatives as selective nonnucleoside nuclear receptor binding SET domain-protein 2 (NSD2) inhibitors for the treatment of multiple myeloma” (Eur J Med Chem, 2021).
Activity calls are given as the source filed them. The rule behind the calls is not given here.

Columns and labels:
KMS-11 [1] = assay: Antiproliferative activity against human KMS-11 cells assessed as reduction in cell viability incubated for 6 days by CCK8 assay; details: KMS-11, 6 days
MV4-11 = assay: Antiproliferative activity against human MV4-11 cells assessed as reduction in cell viability incubated for 6 days by CCK8 assay
RPMI-8226 = assay: Antiproliferative activity against human RPMI-8226 cells assessed as reduction in cell viability incubated for 6 days by CCK8 assay
RS4-11 [2] = assay: cells; details: Homo sapiens, RS4-11, 72 h, read-out: Activity
[3] = Volume of distribution in CD-1 mouse at 2 mg/kg, iv measured up to 24 hrs by LC-MS/MS; format: ADME, organism-based; details: in vivo
Summary of the method: (§1)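 CD-1 mice dosed at 2 mg/kg i.p. or i.v., n = 3 per group. Blood sampled at 0, 0.083, 0.25, 0.5, 1, 2, 4, 6, 8 and 24 h and spun for plasma. Internal standard added, deproteinized with methanol/acetonitrile (1:1), supernatant diluted and analysed by LC/MS/MS.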

[4] = biological target: T1, Histone-lysine N-methyltransferase NSD2 (Homo sapiens, UniProt O96028); assay: Inhibition of recombinant human N-terminal GST-tagged NSD2 CD (941 to 1240 residues) expressed in Escherichia coli using SAM as substrate in presence of nucleosomes by AlphaLISA method
T1 sequence (O96028 whole entry): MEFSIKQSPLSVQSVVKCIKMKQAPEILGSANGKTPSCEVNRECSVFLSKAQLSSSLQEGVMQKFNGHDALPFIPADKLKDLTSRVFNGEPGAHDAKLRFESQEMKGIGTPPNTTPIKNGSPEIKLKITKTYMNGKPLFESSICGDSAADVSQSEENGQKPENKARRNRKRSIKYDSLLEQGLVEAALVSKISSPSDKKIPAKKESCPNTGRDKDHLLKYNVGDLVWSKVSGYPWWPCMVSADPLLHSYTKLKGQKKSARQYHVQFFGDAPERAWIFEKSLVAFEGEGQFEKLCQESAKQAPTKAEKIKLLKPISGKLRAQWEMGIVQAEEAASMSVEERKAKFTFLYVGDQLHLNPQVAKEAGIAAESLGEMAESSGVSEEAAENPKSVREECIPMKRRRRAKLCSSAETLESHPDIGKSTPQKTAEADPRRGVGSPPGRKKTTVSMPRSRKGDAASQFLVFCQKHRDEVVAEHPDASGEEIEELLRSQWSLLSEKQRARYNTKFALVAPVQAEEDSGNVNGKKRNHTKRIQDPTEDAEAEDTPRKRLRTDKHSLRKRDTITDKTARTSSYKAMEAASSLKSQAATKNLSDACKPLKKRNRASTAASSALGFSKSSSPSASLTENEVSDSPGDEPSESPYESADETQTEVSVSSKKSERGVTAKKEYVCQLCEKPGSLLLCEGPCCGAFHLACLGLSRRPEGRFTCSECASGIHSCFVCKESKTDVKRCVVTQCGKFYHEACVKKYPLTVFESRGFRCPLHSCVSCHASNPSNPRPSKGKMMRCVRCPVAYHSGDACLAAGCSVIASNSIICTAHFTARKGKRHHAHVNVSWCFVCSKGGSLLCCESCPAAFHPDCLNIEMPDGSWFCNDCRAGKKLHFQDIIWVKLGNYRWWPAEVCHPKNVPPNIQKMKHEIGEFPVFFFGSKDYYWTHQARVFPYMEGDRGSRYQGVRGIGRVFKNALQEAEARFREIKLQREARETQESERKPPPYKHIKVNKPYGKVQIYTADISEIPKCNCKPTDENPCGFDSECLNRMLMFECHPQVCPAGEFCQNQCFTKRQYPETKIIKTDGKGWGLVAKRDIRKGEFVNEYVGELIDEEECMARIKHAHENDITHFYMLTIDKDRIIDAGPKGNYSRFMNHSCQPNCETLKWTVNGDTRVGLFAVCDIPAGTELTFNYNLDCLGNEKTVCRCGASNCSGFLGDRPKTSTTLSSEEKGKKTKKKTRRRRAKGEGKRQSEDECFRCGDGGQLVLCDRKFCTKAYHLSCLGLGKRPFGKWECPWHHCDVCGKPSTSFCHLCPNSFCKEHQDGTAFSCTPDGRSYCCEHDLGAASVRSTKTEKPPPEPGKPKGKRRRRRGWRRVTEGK

[5] = biological target: Histone-lysine N-methyltransferase, H3 lysine-36 specific (Homo sapiens, UniProt Q96L73); assay: Inhibition of NSD1 (unknown origin) using SAM as substrate preincubated for 10 mins followed by substrate addition measured after 4 hrs by AlphaLISA method
Histone-lysine N-methyltransferase, H3 lysine-36 specific, sequence (Q96L73 whole entry): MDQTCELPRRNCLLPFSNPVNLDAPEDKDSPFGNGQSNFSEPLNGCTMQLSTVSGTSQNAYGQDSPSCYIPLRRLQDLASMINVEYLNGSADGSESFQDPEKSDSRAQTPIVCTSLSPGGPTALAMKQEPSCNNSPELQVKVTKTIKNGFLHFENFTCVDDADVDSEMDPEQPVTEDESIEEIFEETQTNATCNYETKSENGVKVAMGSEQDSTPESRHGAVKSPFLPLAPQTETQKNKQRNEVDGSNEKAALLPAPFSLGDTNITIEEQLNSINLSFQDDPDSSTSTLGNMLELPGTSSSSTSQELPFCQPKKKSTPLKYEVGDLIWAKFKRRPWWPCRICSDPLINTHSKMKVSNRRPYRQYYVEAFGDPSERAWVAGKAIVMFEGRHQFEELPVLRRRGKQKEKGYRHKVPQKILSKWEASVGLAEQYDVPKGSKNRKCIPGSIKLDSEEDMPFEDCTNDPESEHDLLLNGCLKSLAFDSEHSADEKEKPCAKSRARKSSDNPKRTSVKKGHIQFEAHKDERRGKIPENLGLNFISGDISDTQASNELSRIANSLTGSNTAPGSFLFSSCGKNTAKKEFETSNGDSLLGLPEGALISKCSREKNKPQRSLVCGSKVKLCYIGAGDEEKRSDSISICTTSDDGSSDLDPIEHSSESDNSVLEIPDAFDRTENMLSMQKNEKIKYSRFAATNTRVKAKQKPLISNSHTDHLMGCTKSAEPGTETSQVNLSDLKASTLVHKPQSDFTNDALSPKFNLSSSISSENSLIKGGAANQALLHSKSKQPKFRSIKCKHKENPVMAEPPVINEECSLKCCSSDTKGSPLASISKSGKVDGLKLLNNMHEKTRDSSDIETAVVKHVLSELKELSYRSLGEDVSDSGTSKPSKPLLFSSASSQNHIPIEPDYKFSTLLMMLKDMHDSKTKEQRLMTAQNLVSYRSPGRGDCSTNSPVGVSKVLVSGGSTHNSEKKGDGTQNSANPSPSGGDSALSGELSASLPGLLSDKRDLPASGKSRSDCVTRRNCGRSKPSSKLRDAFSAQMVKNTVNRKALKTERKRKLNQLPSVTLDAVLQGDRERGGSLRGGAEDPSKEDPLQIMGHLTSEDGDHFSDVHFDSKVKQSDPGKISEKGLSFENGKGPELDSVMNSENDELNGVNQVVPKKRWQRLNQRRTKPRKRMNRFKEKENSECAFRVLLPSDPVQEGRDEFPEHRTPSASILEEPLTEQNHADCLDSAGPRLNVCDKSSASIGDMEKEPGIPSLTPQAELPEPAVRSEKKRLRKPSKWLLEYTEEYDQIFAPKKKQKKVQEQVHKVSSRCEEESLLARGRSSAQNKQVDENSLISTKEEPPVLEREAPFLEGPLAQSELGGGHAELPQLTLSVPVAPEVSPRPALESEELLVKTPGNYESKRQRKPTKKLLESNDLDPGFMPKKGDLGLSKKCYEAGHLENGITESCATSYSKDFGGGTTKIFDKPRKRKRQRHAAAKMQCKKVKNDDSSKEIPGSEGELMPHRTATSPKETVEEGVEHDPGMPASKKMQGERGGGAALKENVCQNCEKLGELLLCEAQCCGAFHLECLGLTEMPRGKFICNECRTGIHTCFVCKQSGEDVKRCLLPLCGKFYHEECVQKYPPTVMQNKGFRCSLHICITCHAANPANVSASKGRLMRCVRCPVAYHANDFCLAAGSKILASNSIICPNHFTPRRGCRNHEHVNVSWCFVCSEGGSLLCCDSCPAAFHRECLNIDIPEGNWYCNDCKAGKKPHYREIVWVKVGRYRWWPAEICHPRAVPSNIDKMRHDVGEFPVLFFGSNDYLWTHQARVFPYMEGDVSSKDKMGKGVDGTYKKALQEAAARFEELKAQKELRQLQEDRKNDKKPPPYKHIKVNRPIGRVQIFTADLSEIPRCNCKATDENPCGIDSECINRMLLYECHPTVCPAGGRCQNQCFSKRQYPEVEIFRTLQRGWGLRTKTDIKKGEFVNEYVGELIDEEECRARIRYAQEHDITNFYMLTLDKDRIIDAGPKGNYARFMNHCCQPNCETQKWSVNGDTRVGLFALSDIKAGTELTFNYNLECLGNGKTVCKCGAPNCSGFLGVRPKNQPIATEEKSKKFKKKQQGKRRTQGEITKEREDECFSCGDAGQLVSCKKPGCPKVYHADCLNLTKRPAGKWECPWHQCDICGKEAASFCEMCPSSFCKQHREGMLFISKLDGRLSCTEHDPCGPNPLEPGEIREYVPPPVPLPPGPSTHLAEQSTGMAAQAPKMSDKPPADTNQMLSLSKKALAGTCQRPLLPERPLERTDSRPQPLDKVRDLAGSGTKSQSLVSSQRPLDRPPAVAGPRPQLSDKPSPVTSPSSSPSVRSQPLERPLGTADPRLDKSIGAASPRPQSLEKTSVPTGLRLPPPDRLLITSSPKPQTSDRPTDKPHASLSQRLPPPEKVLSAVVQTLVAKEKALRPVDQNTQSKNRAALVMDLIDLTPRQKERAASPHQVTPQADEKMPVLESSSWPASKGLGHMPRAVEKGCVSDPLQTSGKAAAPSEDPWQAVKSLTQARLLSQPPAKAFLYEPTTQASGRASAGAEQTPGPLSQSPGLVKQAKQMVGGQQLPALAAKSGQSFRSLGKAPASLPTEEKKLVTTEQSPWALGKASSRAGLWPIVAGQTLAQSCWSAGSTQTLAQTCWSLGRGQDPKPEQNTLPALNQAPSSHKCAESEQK

RS4-11 [6] = assay: Induction of apoptosis in human RS4-11 cells incubated for 72 hrs by annexin-V/FITC and propidium iodide staining based flow cytometry analysis; format: functional, cell-based; details: dose 5-10 µM
RS4-11 [7] = assay: Antiproliferative activity against human RS4-11 cells assessed as reduction in cell viability incubated for 6 days by CCK8 assay; details: RS4-11, 6 days
KMS-11 [8] = assay: cells; details: Homo sapiens, KMS-11, 72 h, read-out: Activity
[9] = Clearance in CD-1 mouse at 2 mg/kg, iv measured up to 24 hrs by LC-MS/MS; format: ADME, organism-based; details: in vivo
Summary of the method: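 CD-1 mice given a single 2 mg/kg i.v. dose (n = 3). Plasma collected at 0–24 h (0.083, 0.25, 0.5, 1, 2, 4, 6, 8, 24 h), deproteinized with methanol/acetonitrile 1:1 and analysed by LC/MS/MS. Clearance derived from the plasma concentration–time data.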

KMS-11 [10] = assay: Induction of apoptosis in human KMS-11 cells incubated for 72 hrs by annexin-V/FITC and propidium iodide staining based flow cytometry analysis; format: functional, cell-based; details: dose 5-10 µM
RS4-11 [11] = assay: cells; details: Homo sapiens, RS4-11, 72 h, read-out: Activity; remark: listed apart in the source
[12] = MRT in CD-1 mouse at 2 mg/kg, ip measured up to 24 hrs by LC-MS/MS; format: ADME, organism-based; details: in vivo
Summary of the method: as §1

[13] = biological target: Protransforming growth factor alpha (Homo sapiens) (UniProt P01135); assay: Inhibition of TGFA transcriptional activity in human KMS-11 cells assessed as reduction in H3K36 methylation at 10 uM measured after 72 hrs by chip q-PCR analysis; format: cell-based
Protransforming growth factor alpha (Homo sapiens), sequence (P01135 whole entry): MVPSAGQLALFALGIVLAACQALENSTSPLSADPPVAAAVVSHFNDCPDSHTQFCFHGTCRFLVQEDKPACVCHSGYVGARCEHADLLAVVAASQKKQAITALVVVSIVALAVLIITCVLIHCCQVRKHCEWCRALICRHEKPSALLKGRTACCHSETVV
Summary of the method: (§2)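 KMS11 cells treated with test agent or DMSO. ChIP with magnetic-bead enzymatic chromatin IP kit using anti-H3K36me2, anti-histone H3 and IgG control antibodies. H3K36me2 quantified by qPCR with primers spanning the promoter regions of TGFA, MET, PAK1 and RRAS2.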

[14] = biological target: Ras-related protein R-Ras2 (Homo sapiens) (UniProt P62070); assay: Inhibition of RRAS2 transcriptional activity in human KMS-11 cells assessed as reduction in H3K36 methylation at 10 uM measured after 72 hrs by chip q-PCR analysis; format: cell-based
Ras-related protein R-Ras2 (Homo sapiens), sequence (P62070 whole entry): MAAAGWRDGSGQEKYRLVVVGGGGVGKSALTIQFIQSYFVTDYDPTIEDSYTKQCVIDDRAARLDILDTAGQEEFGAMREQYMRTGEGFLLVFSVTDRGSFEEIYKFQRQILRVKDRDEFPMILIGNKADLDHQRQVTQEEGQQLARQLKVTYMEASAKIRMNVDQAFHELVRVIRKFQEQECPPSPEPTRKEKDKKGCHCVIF
Summary of the method: as §2

KMS-11 [15] = assay: cells; details: Homo sapiens, KMS-11, 72 h, read-out: Activity; remark: listed apart in the source

Vd [3]: 3.85 L/kg | IC50 [4]: 2.7 µM | IC50 [5]: > 20 µM | IC50 (RS4-11 [7]): 0.52 µM | clearance [9]: 9.78 L/h/kg | MRT [12]: 31.9 min | inhibition [13]: Active | inhibition [14]: Active
SMILES: Cl.Nc1cccc2c(S(=O)(=O)NCc3ccccc3)cccc12
IC50 (KMS-11 [1]): 1.88 µM | Activity (MV4-11): Active | Activity (RPMI-8226): Active | viability at 5 µM (RS4-11 [2]): 2.19% | Activity (RS4-11 [6]): Dose-Dependent Effect | viability at 5 µM (KMS-11 [8]): 58.7% | Activity (KMS-11 [10]): Dose-Dependent Effect | viability at 10 µM (RS4-11 [11]): 3.53% | viability at 10 µM (KMS-11 [15]): 50.4%
